Screening results as filed in PubChem.
TROY NFkB inh: inhibitors of TROY-dependent NF-kB signaling. 0.98% of 360,000 active. AID 1347056. Q293 LMP1-TROYcd NF-kB luciferase reporter, 4 h. inhibition, % at 10 µM;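 active = compounds whose plate-normalised and pattern-corrected inhibition of the luciferase reporter signal at the single screening dose is 50% or more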
TWEAK Fn14 block: TWEAK-Fn14 signaling inhibition | inhibition, % at 10 µM | AID 1159606 | 2% of 360,000 active | TWEAK-stimulated Fn14 reporter cells, luciferase luminescence, 8 h; in the data active = inhibition above about 50%
CaV13 ICDI inh: Primary screen for inhibitors of IQ motif and Ca2+-dependent inactivation inhibitor domain binding in CACNA1D, Förster resonance energy transfer in living cells, … | HEK cells, CFP/YFP FRET ICDI-IQ, plate reader, 10 min; percent FRET-ratio fall versus neutral wells | inhibition, % at 12.3 µM | 0.098% of 340,000 active;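 active = mean replicate inhibition of at least 30% and at least 1% of replicates passing that level; inconclusive = only one of the two criteria is met; inactive = neither criterion is met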;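 note: 0% = median of the neutral control wells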
LGR2 antag: Drosophila LGR2 receptor signaling inhibition; HEK293 LGR2, CRE-luciferase, bursicon-stimulated, 4 h; inhibition, % at 9.99 µM; 0.35% of 380,000 active;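 active = drop in luminescence signal, shown as inhibition above about 50% in the replicate tests, limit read from the data, passing the limit was not always enough; inconclusive = probably only some replicates passing the limit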;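 note: agonist challenge used bursicon conditioned medium at about half maximal strength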
XiGFP reactiv: reactivates the inactive X chromosome in mouse fibroblasts; XiGFP mouse fibroblasts, % GFP-positive cells imaging, 3 d; cells co-treated with 5-aza-dC sensitizer; scaled so ellipticine positive control = 100%; activation, % at 7.58 µM; 0.055% of 360,000 active; AID 743238;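 active = mean normalized replicate activation at least 10% and every replicate at or above 10%; inconclusive = only one of the two criteria met; inactive = mean below 10% and not all replicates reach 10%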;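 note: 0% = median of on-plate neutral control wells and 100% = ellipticine 6 µM median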
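System: 68-5-11 XiGFP fibroblast line | Buffer or medium: DMEM containing 5-aza-dC | Compound: Single point | Times: Compounds 3 days, fix/stain 15 min at room temperature | Benchmarks: Positive control ellipticine, 6 µM final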
An asterisk follows results filed as active; i = inactive; ? = inconclusive; / = no result shown. Only some compounds are listed: those with a hit (about 2% of all), similar ones and a draw of the others.

SMILES	TROY NFkB inh	TWEAK Fn14 block	CaV13 ICDI inh	LGR2 antag	XiGFP reactiv
FC(F)(F)c1ccc(-c2nc3ccccc3s2)cc1	18.8	23.0	-10.1	-86.2	0.4
CC(NC(=O)c1ccc(N(C)C)cc1)C(c1cccs1)N1CCN(C)CC1 (configuration not stated)	62.4*	44.4	/	/	/
COc1cc(Nc2ncc3c(n2)CCN(C(=O)Nc2ccc(C(C)C)cc2)C3)cc(OC)c1OC	38.3	22.4	-9.3	16.4	-0.1
Cc1nc2c(-c3ccccc3)c(C)[nH]n2c(=O)c1Cc1ccccc1	23.5	25.4	-6.4	-19.8	0.0
C[C@@H]1Cc2c(O)c(O)cc(O)c2C(=O)O1	2.8	-3.8	/	/	/
C[C@H]1CCCCO[C@H](CN(C)C(=O)Nc2ccccc2)[C@@H](C)CN([C@@H](C)CO)C(=O)c2cc(NS(=O)(=O)c3ccc(F)cc3)ccc2O1	/	/	/	2.4	0.2
CC(C)NC(=O)N1[C@H](C#N)[C@@H](c2ccc(C#CC3CC3)cc2)[C@@H]1CO	/	/	/	9.8	0.3
Cn1nnnc1Sc1ncnc2scc(-c3ccc([N+](=O)[O-])cc3)c12	54.1*	92.5*	-8.3	91.0*	0.0
CCOc1cc(CNc2ccc3c(c2)CCC3)ccc1O	50.2*	49.2	-5.8	/	/
O=C(NCC1COc2ccccc2O1)c1cc2ccccc2o1 (configuration not stated)	/	81.2*	/	/	/
COc1cc2sc3ccc(C#CC4(O)CCCCC4)cc3c(=O)c2cc1OC	83.9*	91.7*	-9.5	94.1*	1.5
COc1cc(NC(=O)c2ccccc2)c(OC)cc1NC(=O)CSc1[nH]c(=O)cc(C)c1C#N	8.2	2.2	-7.3	7.1	0.1
O=C1NC(=S)N/C1=C/c1ccc2c(c1)OCO2	13.2	54.3*	-3.9	42.5	0.0
Cc1ccoc1C(=O)Nc1ccc2ccccc2c1	0.6	35.5	-4.3	60.0*	0.0
C/C=C/c1ccc2c(c1)O[C@H](CN(C)C(=O)C1CCC1)[C@@H](C)CN([C@H](C)CO)S2(=O)=O	/	/	/	15.8	-0.8
Cc1cccc(C)c1NC(=O)CNC(=O)c1cn(-c2ccccc2)nc1-c1ccccc1	-26.4	6.8	-5.0	-8.4	0.2
CC(C)C(=O)NC(c1ccc([N+](=O)[O-])cc1)c1c(O)ccc2ccccc12 (configuration not stated)	20.3	6.2	-7.4	/	/
CN(C)CCCNC(=O)[C@@H]1[C@@H](CO)[C@@H]2Cn3c(ccc(-c4cccc(F)c4)c3=O)[C@H]1N2	/	/	/	-10.4	0.1
C[C@H]1CN([C@@H](C)CO)C(=O)c2cccc(NC(=O)CCCCCC(=O)Nc3ccccc3N)c2O[C@H]1CN(C)S(=O)(=O)c1ccc(F)cc1	/	/	/	-26.6	-0.3
N=c1n(Cc2ccc(Cl)cc2)c2ccccc2n1CC(O)COc1ccccc1 (configuration not stated)	5.8	4.0	-4.7	83.3*	0.0
O=C(Nc1ccc2c(c1)[C@@H]1C[C@H](CC(=O)N3CCc4ccccc4C3)O[C@H](CO)[C@@H]1O2)C1CCC1	/	/	/	-9.5	0.1
COc1ccc(NC(=O)N(C)C[C@@H]2Oc3c(NS(=O)(=O)c4ccc(F)cc4)cccc3C(=O)N([C@H](C)CO)C[C@H]2C)cc1	/	/	/	6.2	0.8
COCCCNC(=S)N1CCCN(c2nc3cc(C)c(C)cc3cc2C#N)CC1	-6.1	8.4	/	-4.2	0.0
c1ccc(CCNc2nc(-c3ccccn3)nc3ccccc23)cc1	6.9	10.8	-4.3	29.4	25.5*
CCOC(=O)C1CCN(C(=O)c2ccc(NS(=O)(=O)c3ccc(F)cc3C)cc2)CC1	0.0	8.6	-0.4	11.0	25.5*
SMILES	TROY NFkB inh	TWEAK Fn14 block	CaV13 ICDI inh	LGR2 antag	XiGFP reactiv
COc1cc(/C=C(\C#N)c2nc3ccccc3o2)ccc1O	-4.3	34.3	-7.7	-1.0	18.0*
Cc1cc(N)ccc1-n1nc2ccccc2n1	-18.7	-5.3	-4.9	-20.1	0.0
COc1ccc(C#Cc2ccc3c(c2)O[C@@H](CN(C)C(=O)CN2CCOCC2)[C@@H](C)CN([C@@H](C)CO)S3(=O)=O)cc1	/	/	/	19.4	0.4
CSc1nc2ccc(NC(=O)c3ccccn3)cc2s1	25.9	72.2*	-2.5	70.7*	0.1
Cc1ccc(/C=C/C(=O)NC2=NCCS2)cc1	28.8	51.5*	-5.2	72.3*	0.0
CC(=O)N(C)C[C@H]1Oc2ncc(C#Cc3ccccn3)cc2C(=O)N([C@@H](C)CO)C[C@@H]1C	/	/	/	7.3	-0.2
CCN(CC)CCOC(=O)c1ccc(NC(=O)/C=C/c2cccs2)cc1	74.2*	63.7*	-19.6	-12.4	0.1
CCN1C(=O)C(C(=O)Nc2ccc(OC)cc2)C2CC1(C)Oc1ccccc12 (configuration not stated)	/	77.8*	/	/	/
O=C(CSC(=S)N1CCCCC1)c1ccccc1	50.1*	72.1*	-6.7	67.3*	0.0
CCOc1ccc2nc(NC(=O)c3ccccn3)sc2c1	66.6*	-5.5	-3.3	88.8*	0.0
CCCN1CCc2c(sc(NC(=O)C3CCN(S(=O)(=O)c4cccs4)CC3)c2C(N)=O)C1	-7.8	-6.4	33.8*	-15.2	0.0
O=C(CSc1nc2ccccc2o1)Nc1nc2c(s1)CCCC2	-0.4	89.4*	-16.0	25.5	4.4
Cc1ccc(C(=O)OCn2ncc(Cl)c(Cl)c2=O)cc1	68.1*	105.6*	-4.4	/	/
CCOc1ccc2nc(Cl)c(C3CC(c4ccco4)=NN3S(C)(=O)=O)cc2c1 (configuration not stated)	57.2*	-16.0	-6.2	11.2	0.4
CC(NC(=O)Cn1ncc(Cl)c(Cl)c1=O)C12CC3CC(CC(C3)C1)C2 (configuration not stated)	87.4*	103.3*	/	/	/
COc1ccc(OCC(O)Cn2c(=N)n(Cc3ccccc3)c3ccccc32)cc1 (configuration not stated)	11.9	22.6	-6.2	/	/
O=C(C[C@@H]1C=C[C@H](NC(=O)Nc2ccc(C(F)(F)F)cc2)[C@@H](CO)O1)NCc1cccc(F)c1	/	/	/	7.3	-0.8
Cc1ccc(/C=C/C(=O)O)cc1S(=O)(=O)NCCO	27.5	-0.2	/	1.5	/
Cc1ccccc1-c1nc2sc3c(c2c(=O)o1)CCC3	/	-0.3	/	/	/
Cc1ccc(S(=O)(=O)NC2c3cccc4cccc(c34)C2Sc2nc(C)cc(C)n2)cc1 (configuration not stated)	13.7	28.8	-5.8	-4.5	0.2
COc1ccc2c3c(n(C)c2c1)[C@H](CO)N(C(=O)c1ccccn1)CC31CCN(C)CC1	/	/	/	/	0.2
O=C(NCCc1cccs1)c1ccc(Cl)c(Cl)c1	-64.9	-1.3	2.0	-100.5	0.0
CCCCCNC(=O)Cn1c(=O)c2c(ncn2CC(C)C)n(Cc2ccccc2)c1=O	2.4	50.1*	-2.9	0.9	/
Cc1ccc(-c2csc3ncnc(Sc4nnc(CN5CCCCCC5=O)o4)c23)cc1	34.7	84.8*	-3.5	/	/
